≈ marks a conversion by molar mass, not a printed value.
tested on: Mycobacterium tuberculosis; test: Antitubercular activity against multi drug resistant Mycobacterium tuberculosis H37Rv after 5 days by microplate alamar blue assay; type: functional; settings: 120 h
Outline: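 Middlebrook 7H9 broth with compounds serially diluted on the plate over ten concentrations from 0.2 to 100. Sealed plates incubated 5 days at 37°C, then a fresh 1:1 mix of Alamar Blue and 10% Tween 80 was added for a further 24 h. Blue wells were scored as no growth and pink wells as growth.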

Row | SMILES | MIC
1 | COc1ccc(/C=C/C(=O)c2ccc(-n3cccc3)cc2)cc1 | 12.5 µg/mL (≈ 41.2 µM)
2 | COc1cc(C2CC(c3cccc([N+](=O)[O-])c3)=NN2C(C)=O)cc(OC)c1OC (centres undefined) | 12.5 µg/mL (≈ 31.3 µM)
3 | CC(=O)Nc1ccc(O)c(C2CC(c3ccc(Cl)cc3)=NN2C(=O)c2ccncc2)c1 (centres undefined) | 3.12 µg/mL (≈ 7.17 µM)
4 | COc1ccc(C2CC(c3ccc(-n4cccc4)cc3)=NN2C(C)=O)cc1OC (centres undefined) | 12.5 µg/mL (≈ 32.1 µM)
5 | Clc1ccc(-c2cc(-c3ccc(-n4cccc4)cc3)on2)cc1 | 50 µg/mL (≈ 156 µM)
6 | Clc1cccc(Cl)c1-c1cc(-c2ccc(-n3cccc3)cc2)on1 | 100 µg/mL (≈ 282 µM)
7 | Cc1ccc(NC(=S)Nc2ccccc2-n2c(C)ccc2C)cc1 | 50 µg/mL (≈ 149 µM)
8 | Brc1ccccc1-c1cc(-c2ccc(-n3cccc3)cc2)on1 | 100 µg/mL (≈ 274 µM)
9 | Clc1cccc(-c2cc(-c3ccc(-n4cccc4)cc3)on2)c1Cl | 25 µg/mL (≈ 70.4 µM)
10 | CC(=O)N1N=C(c2ccc(-n3cccc3)cc2)CC1c1ccc(Cl)cc1Cl (centres undefined) | 25 µg/mL (≈ 62.8 µM)
11 | O=C(/C=C/c1ccccc1Cl)c1ccc(-n2cccc2)cc1 | 25 µg/mL (≈ 81.2 µM)
12 | Cc1ccc(C)n1-c1ccccc1NC(=S)Nc1ccc(Cl)c(Cl)c1 | 6.25 µg/mL (≈ 16 µM)
13 | CC(=O)N1N=C(c2ccc(-n3cccc3)cc2)CC1c1ccc(Cl)cc1 (centres undefined) | 25 µg/mL (≈ 68.7 µM)
14 | Brc1cccc(-c2cc(-c3ccc(-n4cccc4)cc3)on2)c1 | 50 µg/mL (≈ 137 µM)
15 | Fc1ccc(-c2cc(-c3ccc(-n4cccc4)cc3)on2)cc1 | 12.5 µg/mL (≈ 41.1 µM)
16 | O=C(/C=C/c1ccccc1)c1ccc(-n2cccc2)cc1 | 50 µg/mL (≈ 183 µM)
17 | O=C(/C=C/c1ccc(Cl)cc1Cl)c1ccc(-n2cccc2)cc1 | 25 µg/mL (≈ 73.1 µM)
18 | CC(=O)N1N=C(c2ccc(-n3cccc3)cc2)CC1c1ccccc1 (centres undefined) | 25 µg/mL (≈ 75.9 µM)
19 | Cc1ccc(C)n1-c1ccccc1NC(=S)Nc1ccccc1Br | 50 µg/mL (≈ 125 µM)
20 | Clc1ccc(-c2cc(-c3ccc(-n4cccc4)cc3)on2)c(Cl)c1 | 50 µg/mL (≈ 141 µM)

Row | SMILES | MIC
21 | Clc1ccccc1-c1cc(-c2ccc(-n3cccc3)cc2)on1 | 25 µg/mL (≈ 77.9 µM)
22 | CC(C)c1ccc(/C=C/C(=O)c2ccc(-n3cccc3)cc2)cc1 | 12.5 µg/mL (≈ 39.6 µM)
23 | Cc1ccc(C)n1-c1ccccc1NC(=S)Nc1ccc(F)cc1 | 1.6 µg/mL (≈ 4.71 µM)
24 | COc1cccc(C2CC(c3ccc(-n4cccc4)cc3)=NN2C(C)=O)c1 (centres undefined) | 6.25 µg/mL (≈ 17.4 µM)
25 | CC(=O)N1N=C(c2ccc(-n3cccc3)cc2)CC1c1ccccc1Br (centres undefined) | 100 µg/mL (≈ 245 µM)
26 | CC(=O)N1N=C(c2ccc(-n3cccc3)cc2)CC1c1c(Cl)cccc1Cl (centres undefined) | 25 µg/mL (≈ 62.8 µM)
27 | O=C(/C=C/c1ccccc1O)c1ccc(-n2cccc2)cc1 | 25 µg/mL (≈ 86.4 µM)
28 | Cc1ccc(C)n1-c1ccccc1NC(=S)Nc1ccccc1 | 50 µg/mL (≈ 156 µM)
29 | NC(=S)N1N=C(C/N=N/NC(=O)c2cccnc2)CC1c1ccccc1 (centres undefined) | 1.25 µg/mL (≈ 3.4 µM)
30 | O=C(/C=C/c1cccc(Cl)c1Cl)c1ccc(-n2cccc2)cc1 | 25 µg/mL (≈ 73.1 µM)
31 | c1coc(-c2cc(-c3ccc(-n4cccc4)cc3)on2)c1 | 25 µg/mL (≈ 90.5 µM)
32 | CC(=O)N1N=C(c2ccc(-n3cccc3)cc2)CC1c1ccco1 (centres undefined) | 25 µg/mL (≈ 78.3 µM)
33 | O=C(/C=C/c1cccc(Oc2ccccc2)c1)c1ccc(-n2cccc2)cc1 | 25 µg/mL (≈ 68.4 µM)
34 | Cc1ccc(C)n1-c1ccccc1NC(=S)Nc1ccc(Cl)cc1 | 50 µg/mL (≈ 140 µM)
35 | CC(=O)N1N=C(c2ccc(-n3cccc3)cc2)CC1c1ccccc1Cl (centres undefined) | 25 µg/mL (≈ 68.7 µM)
36 | COc1ccc(-c2cc(-c3ccc(-n4cccc4)cc3)on2)cc1OC | 12.5 µg/mL (≈ 36.1 µM)
37 | c1ccc(-c2cc(-c3ccc(-n4cccc4)cc3)on2)cc1 | 100 µg/mL (≈ 349 µM)
38 | Cc1ccc(-c2cc(-c3ccc(-n4cccc4)cc3)on2)cc1 | 12.5 µg/mL (≈ 41.6 µM)
39 | COc1ccc(C2CC(c3ccc(-n4cccc4)cc3)=NN2C(C)=O)c(OC)c1 (centres undefined) | 6.25 µg/mL (≈ 16 µM)
40 | Cc1ccc(C)n1-c1ccccc1NC(=S)Nc1ccc([N+](=O)[O-])cc1 | 50 µg/mL (≈ 136 µM)

Row | SMILES | MIC
41 | O=C(/C=C/c1c(Cl)cccc1Cl)c1ccc(-n2cccc2)cc1 | 25 µg/mL (≈ 73.1 µM)
42 | O=C(/C=C/c1cccc(Br)c1)c1ccc(-n2cccc2)cc1 | 100 µg/mL (≈ 284 µM)
43 | CC(=O)N1N=C(c2ccc(-n3cccc3)cc2)CC1c1cccc(Cl)c1Cl (centres undefined) | 25 µg/mL (≈ 62.8 µM)
44 | O=C(/C=C/c1ccccc1Br)c1ccc(-n2cccc2)cc1 | 50 µg/mL (≈ 142 µM)
45 | CC(=O)N1N=C(c2ccc(-n3cccc3)cc2)CC1c1ccc(F)cc1 (centres undefined) | 12.5 µg/mL (≈ 36 µM)
46 | O=C(/C=C/c1ccco1)c1ccc(-n2cccc2)cc1 | 50 µg/mL (≈ 190 µM)
47 | COc1cccc(/C=C/C(=O)c2ccc(-n3cccc3)cc2)c1 | 25 µg/mL (≈ 82.4 µM)
48 | Cc1ccc(C)n1-c1ccccc1NC(=S)Nc1cccc(Cl)c1 | 50 µg/mL (≈ 140 µM)
49 | O=C(/C=C/c1ccc(F)cc1)c1ccc(-n2cccc2)cc1 | 12.5 µg/mL (≈ 42.9 µM)
50 | CC(=O)N1N=C(c2ccc(-n3cccc3)cc2)CC1c1cccc(Br)c1 (centres undefined) | 50 µg/mL (≈ 122 µM)
51 | CC(=O)N1N=C(c2ccc(-n3cccc3)cc2)CC1c1ccc(C)cc1 (centres undefined) | 6.25 µg/mL (≈ 18.2 µM)
52 | Cc1ccc(C)n1-c1ccccc1NC(=S)Nc1cccc(Br)c1 | 50 µg/mL (≈ 125 µM)
53 | c1ccc(Oc2cccc(-c3cc(-c4ccc(-n5cccc5)cc4)on3)c2)cc1 | 12.5 µg/mL (≈ 33 µM)
54 | COc1ccc(/C=C/C(=O)c2ccc(-n3cccc3)cc2)cc1OC | 25 µg/mL (≈ 75 µM)
55 | CC(=O)N1N=C(c2ccc(-n3cccc3)cc2)CC1c1cccc(Oc2ccccc2)c1 (centres undefined) | 12.5 µg/mL (≈ 29.7 µM)
56 | COc1ccccc1NC(=S)N1N=C(c2ccc(O)c(C)c2)CC1c1c(Cl)cccc1Cl (centres undefined) | 1.66 µg/mL (≈ 3.41 µM)
57 | O=C(/C=C/c1ccc(Cl)cc1)c1ccc(-n2cccc2)cc1 | 50 µg/mL (≈ 162 µM)
58 | CC[C@@H](CO)NCCN[C@@H](CC)CO [ETHAMBUTOL] | 0.5 µg/mL (≈ 2.45 µM)
59 | CO[C@H]1/C=C/O[C@@]2(C)Oc3c(C)c(O)c4c(O)c(c(/C=N/N5CCN(C)CC5)c(O)c4c3C2=O)NC(=O)/C(C)=C\C=C\[C@H](C)[C@H](O)[C@@H](C)[C@@H](O)[C@@H](C)[C@H](OC(C)=O)[C@@H]1C [RIFAMPIN] | 0.4 µg/mL (≈ 0.486 µM)

Source: ChEMBL document CHEMBL3745673, “Synthesis, antimycobacterial screening and ligand-based molecular docking studies on novel pyrrole derivatives bearing pyrazoline, isoxazole and phenyl thiourea moieties” (Eur J Med Chem, 2016)
